Reference: PubChem BioAssay AID540320 (Southern Research Specialized Biocontainment Screening …, 2011)
The source made the active and inactive calls.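 Rule for the calls: active = progeny virus titer drops over tenfold versus the untreated infected control, meaning log virus titer change below -1; inactive = the rest.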

Each molecule was assayed on HEp-2 cells, RSV plaque reduction, virus titer (assay: antiviral reduction of RSV infectious yield – plaque reduction, HEp-2 cells, set 3, orthogonal assay for RSV antiviral project (AID 540320)). Settings: at 10 µM; hits give low values.
Summary of the method: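 Assay system: HEp-2 cells infected with RSV Long strain; Reagent: RSV Long, MOI 0.1; Compound: single dose, 0.5% DMSO; Incubation: 48 h compound exposure at 37 °C after infection; Signal: plaque assay on fresh HEp-2, PFA fixation, neutral red staining; Measure: progeny virus titer in 48 h culture supernatant; Control set: Ribavirin 35 µM.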
With `COCCCNC(=O)c1ccc(Cn2c(=O)c3ccccc3n(Cc3ccc(OC)cc3)c2=O)cc1` the log virus titer change was -2.72.
For `COCCCNC(=O)c1ccc(Cn2c(=O)c3ccc(Br)cc3n(Cc3ccc(C)cc3)c2=O)cc1`, the log virus titer change was -0.31 (inactive).
`Cc1ccc(F)cc1NC(=O)[C@@H]1CCCN1S(=O)(=O)c1cccc2cccnc12` was tested, and the log virus titer change was -0.33 (inactive).
`Cc1ccc(Cn2c(=O)n(Cc3ccc(C(=O)Nc4cc(C)nc5ccccc45)cc3)c(=O)c3ccccc32)cc1` was tested, and the log virus titer change was -0.61 (inactive).
`COCCCNC(=O)c1ccc(Cn2c(=O)c3ccccc3n(Cc3ccc(C)c(C(F)(F)F)c3)c2=O)cc1` gave a log virus titer change of -2.37.
`Cc1cccc(NC(=O)[C@@H]2CCCN2S(=O)(=O)c2cccc3cccnc23)c1C` was tested, and the log virus titer change was -0.39 (inactive).
For `COCCCNC(=O)c1ccc(Cn2c(=O)c3ccccc3n(Cc3ccc(C(F)(F)F)cc3)c2=O)cc1`, the log virus titer change was -2.66.
For `Cc1cc(NC(=O)[C@@H]2CCCN2S(=O)(=O)c2cccc3cccnc23)n(C(C)(C)C)n1`, the log virus titer change was -0.71 (inactive).
`Cc1ccc(Cn2c(=O)n(Cc3ccc(C(=O)NC(C)(C)C)cc3)c(=O)c3ccccc32)cc1` gave a log virus titer change of -5.38.
`Cc1ccc(Cn2c(=O)n(Cc3ccc(C(=O)Nc4ccncc4)cc3)c(=O)c3ccccc32)cc1` gave a log virus titer change of -3.25.
Molecule `COCCCNC(=O)c1ccc(Cn2c(=O)c3ccccc3n(Cc3ccc([N+](=O)[O-])cc3)c2=O)cc1` has a log virus titer change of -4.94.
`Cc1ccc(Cn2c(=O)n(Cc3ccc(C(=O)Nc4nccs4)cc3)c(=O)c3ccccc32)cc1` was tested, and the log virus titer change was -0.01 (inactive).
With `COCCCNC(=O)c1ccc(Cn2c(=O)c3ccccc3n(Cc3ccc(Cl)cc3)c2=O)cc1` the log virus titer change was -3.12.
`COCCCNC(=O)c1ccc(Cn2c(=O)c3ccccc3n(Cc3ccc4nonc4c3)c2=O)cc1` was tested, and the log virus titer change was -2.05.
Molecule `COCCCNC(=O)c1ccc(Cn2c(=O)c3ccccc3n(Cc3ccc(Br)cc3)c2=O)cc1` has a log virus titer change of -4.51.
